Reference: ChEMBL document CHEMBL1240366, “Blockade of X4-tropic HIV-1 cellular entry by GSK812397, a potent noncompetitive CXCR4 receptor antagonist” (Antimicrob Agents Chemother, 2010)

How the values were obtained:
[1] = molecular target: Cytochrome P450 3A4 (Homo sapiens, UniProt P08684); assay: Inhibition of CYP3A4 up to 30 uM; assay type: ADME
[2] = test system: Human immunodeficiency virus 1; assay: Antiviral activity against HIV1 3B infected in human HOS cells after 72 hrs by luminescence assay in presence of 45 mg/ml human serum albumin; assay type: functional, organism-based; details: Human immunodeficiency virus 1, 3B
Method in brief: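 HOS LTR-luciferase viral assay (1 h compound pre-incubation, virus plus compound, 72 h, 37°C, luminescence) run with human serum albumin (45 mg/ml) with or without α-acid glycoprotein (1 mg/ml). Protein-free IC50 served as baseline for fold shift.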

[3] = molecular target: Cytochrome P450 2D6 (Homo sapiens, UniProt P10635); assay: Inhibition of CYP2D6 up to 30 uM; assay type: ADME
Chain of Cytochrome P450 2D6 (P10635 whole entry): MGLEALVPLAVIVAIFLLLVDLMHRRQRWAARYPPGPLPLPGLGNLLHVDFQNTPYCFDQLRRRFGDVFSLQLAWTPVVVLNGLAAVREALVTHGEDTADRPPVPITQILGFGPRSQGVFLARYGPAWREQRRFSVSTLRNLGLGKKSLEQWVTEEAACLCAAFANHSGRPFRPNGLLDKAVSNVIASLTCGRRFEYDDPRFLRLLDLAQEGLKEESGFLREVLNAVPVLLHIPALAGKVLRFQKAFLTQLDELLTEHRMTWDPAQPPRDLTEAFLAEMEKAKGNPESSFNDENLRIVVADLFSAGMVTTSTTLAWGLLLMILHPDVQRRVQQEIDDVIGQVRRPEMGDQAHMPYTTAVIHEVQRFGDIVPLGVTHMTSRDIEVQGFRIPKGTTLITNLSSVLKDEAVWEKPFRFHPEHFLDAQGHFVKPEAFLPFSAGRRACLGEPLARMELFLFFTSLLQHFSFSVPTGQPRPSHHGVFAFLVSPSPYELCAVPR

[4] = test system: Human immunodeficiency virus 1; assay: Antiviral activity against HIV1 isolate 05-121795 assessed as inhibition of viral replication after 7 days by scintillation counting; assay type: functional, organism-based; details: Human immunodeficiency virus 1, isolate 05-121795, 168 h
[5] = test system: Human immunodeficiency virus 1; assay: Antiviral activity against HIV1 3B infected in human PBMC assessed as inhibition of viral replication after 7 days by scintillation counting; assay type: functional, organism-based; details: Human immunodeficiency virus 1, 3B, 168 h
Method in brief: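 PHA/IL-2-stimulated donor PBMCs at 4 × 10^6 cells/ml in RPMI with 20% FCS and 10% IL-2. Cells were pre-incubated with compound for 1 h, then infected with HIV-1 IIIB pre-mixed with compound for 7 days at 37°C. Supernatant reverse transcriptase was measured with poly(rA)·oligo(dT) and [3H]dTTP for 2 h, captured on DE-81 filters, and counted.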

[6] = test system: Human immunodeficiency virus 1; assay: Antiviral activity against HIV1 isolate 05-121783 assessed as inhibition of viral replication after 7 days by scintillation counting; assay type: functional, organism-based; details: Human immunodeficiency virus 1, isolate 05-121783, 168 h
[7] = test system: Human immunodeficiency virus 1; assay: Antiviral activity against HIV1 isolate 05-121790 assessed as inhibition of viral replication after 7 days by scintillation counting; assay type: functional, organism-based; details: Human immunodeficiency virus 1, isolate 05-121790, 168 h
[8] = molecular target: C-X-C chemokine receptor type 4 (Homo sapiens) (UniProt P61073); assay: Antagonist activity at human CXCR4 expressed in HEK293 cells assessed as inhibition of SDF1-induced increase in intracellular calcium level treated 15 mins before agonist challenge measured after 1 hr by FLIPR assay; assay type: functional, cell-based
Chain of C-X-C chemokine receptor type 4 (Homo sapiens) (P61073 whole entry): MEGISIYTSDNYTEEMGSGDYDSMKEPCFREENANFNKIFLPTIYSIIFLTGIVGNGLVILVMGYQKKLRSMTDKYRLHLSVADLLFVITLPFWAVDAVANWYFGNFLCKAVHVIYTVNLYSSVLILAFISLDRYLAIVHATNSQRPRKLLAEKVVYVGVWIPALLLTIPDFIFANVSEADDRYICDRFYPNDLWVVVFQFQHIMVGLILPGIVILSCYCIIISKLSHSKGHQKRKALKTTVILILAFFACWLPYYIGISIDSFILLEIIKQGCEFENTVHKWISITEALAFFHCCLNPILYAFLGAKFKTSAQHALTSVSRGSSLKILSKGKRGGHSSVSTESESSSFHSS

[9] = test system: Human immunodeficiency virus 1; assay: Antiviral activity against HIV1 isolate 05-121784 assessed as inhibition of viral replication after 7 days by scintillation counting; assay type: functional, organism-based; details: Human immunodeficiency virus 1, isolate 05-121784, 168 h
[10] = test system: Human immunodeficiency virus 1; assay: Antiviral activity against HIV1 isolate 05-121801 assessed as inhibition of viral replication after 7 days by scintillation counting; assay type: functional, organism-based; details: Human immunodeficiency virus 1, isolate 05-121801, 168 h
[11] = Volume of distribution at steady state in monkey at 1 mg/kg, iv administered as single dose after 24 hrs by liquid chromatography-mass spectroscopy; assay type: ADME, organism-based, Macaca mulatta; design: dose 1 mg/kg, route intravenous; details: rhesus monkey, in vivo, read-out: Vdss
[12] = Clearance in monkey at 1 mg/kg, iv administered as single dose after 24 hrs by liquid chromatography-mass spectroscopy; assay type: ADME, organism-based, Macaca mulatta; design: dose 1 mg/kg, route intravenous; details: rhesus monkey, in vivo
Method in brief: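 Single intravenous dose of 1 mg/kg. Plasma was sampled at serial times over 24 h and measured by LC-MS/MS. Clearance was derived by pharmacokinetic analysis.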

[13] = test system: Human immunodeficiency virus 1; assay: Antiviral activity against HIV1 isolate 05-121782 assessed as inhibition of viral replication after 7 days by scintillation counting; assay type: functional, organism-based; details: Human immunodeficiency virus 1, isolate 05-121782, 168 h

Chain of Cytochrome P450 3A4 (P08684 whole entry): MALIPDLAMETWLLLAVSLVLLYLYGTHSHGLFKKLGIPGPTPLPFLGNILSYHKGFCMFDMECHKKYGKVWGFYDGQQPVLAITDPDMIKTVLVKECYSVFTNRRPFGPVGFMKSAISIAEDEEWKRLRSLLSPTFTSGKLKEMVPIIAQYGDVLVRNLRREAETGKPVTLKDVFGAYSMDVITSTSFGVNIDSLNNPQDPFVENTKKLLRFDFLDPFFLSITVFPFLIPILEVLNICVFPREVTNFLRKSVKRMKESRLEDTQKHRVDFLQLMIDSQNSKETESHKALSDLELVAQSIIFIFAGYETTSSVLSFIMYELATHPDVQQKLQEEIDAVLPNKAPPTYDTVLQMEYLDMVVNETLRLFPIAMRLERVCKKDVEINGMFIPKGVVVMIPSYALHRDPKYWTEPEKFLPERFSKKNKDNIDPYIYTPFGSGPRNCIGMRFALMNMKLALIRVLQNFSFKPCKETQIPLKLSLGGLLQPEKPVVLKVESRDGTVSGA

- inhibition (INH) [1]: Not Active
- IC50 [2]: 2.01 nM
- inhibition (INH) [3]: Not Active
- IC50 [4]: 1 nM
- IC50 [5]: 4.6 nM
- IC50 [6]: 1 nM
- IC50 [7]: 1 nM
- Activity [8]: Dose-dependent effect
- IC50 [9]: 1 nM
- IC50 [10]: 1 nM
- Vd [11]: 5.9 L/kg
- clearance [12]: 0.348 L/h/kg
- IC50 [13]: 1 nM
SMILES: CN1CCN(c2cccc3nc(CN(C)[C@H]4CCCc5cccnc54)c(CO)n23)CC1
